Data reported in article PMC7564327 (Acta Pharmaceutica Sinica. B, 2020).

Target: T1, hOAT1 (Homo sapiens, UniProt Q4U2R8)
T1 sequence (Q4U2R8 1-563): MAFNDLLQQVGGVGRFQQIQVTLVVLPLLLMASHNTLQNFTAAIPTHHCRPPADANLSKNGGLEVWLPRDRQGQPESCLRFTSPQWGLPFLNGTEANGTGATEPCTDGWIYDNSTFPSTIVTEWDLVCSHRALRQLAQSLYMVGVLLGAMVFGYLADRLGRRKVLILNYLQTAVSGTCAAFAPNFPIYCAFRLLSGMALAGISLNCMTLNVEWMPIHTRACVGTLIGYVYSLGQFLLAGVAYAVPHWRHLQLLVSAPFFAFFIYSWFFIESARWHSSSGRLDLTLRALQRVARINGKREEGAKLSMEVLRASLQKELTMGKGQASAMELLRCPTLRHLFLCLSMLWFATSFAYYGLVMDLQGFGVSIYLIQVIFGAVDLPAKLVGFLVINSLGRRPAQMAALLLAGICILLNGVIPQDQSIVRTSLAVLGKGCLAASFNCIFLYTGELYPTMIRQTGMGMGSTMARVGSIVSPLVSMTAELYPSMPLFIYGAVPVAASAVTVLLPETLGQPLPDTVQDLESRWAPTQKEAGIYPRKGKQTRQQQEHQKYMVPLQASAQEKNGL
Experiment: Cellular uptake in MDCK-hOAT1 vs Mock cells
Format: in vitro ADME
Conditions: 100 μmol/L, substrate if >2-fold of wild type
How it was run: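 Transfected cells and matching Mock cells were seeded at 2 × 10⁵ cells/mL and grown 2 days. After a DPBS (pH 7.4) wash and 10 min preincubation at 37 °C, cells took up 100 μmol/L test compound for 2–5 min at 37 °C. Uptake was stopped with three ice-cold DPBS washes, followed by methanol extraction and HPLC–MS. Values were normalised to BCA protein and compared with Mock.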

Structure (SMILES) | accumulation in MDCK-hOAT1, fold higher than in MDCK-Mock [fold]
CC(C)=CCOc1c2occc2cc2ccc(=O)oc12 [IPT, imperatorin] | ~4.92
CC(C)=CCOc1c2ccoc2cc2oc(=O)ccc12 [ISP, isoimperatorin] | ~3.40
